The subject of one data set is HepG-2 cells. The following applies: previous PD experiments of the group; cited from earlier work.
Data set [1] can be described thus: Stability of the three components in rat plasma. It counts as in vitro ADME. The following applies: for Stability, RE: n = 6. The gist of the method:
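Blank rat plasma spiked with each analyte at low, medium and high QC levels, then subjected to repeated freeze–thaw cycles. Samples were thawed to room temperature and precipitated with cold methanol containing puerarin as internal standard, then vortexed 3 min and centrifuged at 12 000 rpm for 15 min. Analysis was by UPLC-MS/MS on an HSS T3 column at 30 °C (0.1% formic acid water/acetonitrile gradient). Acceptance limit: within 15%.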

Data set [2] is described as follows: Pharmacokinetics in rat plasma after oral administration of AR and SAR extracts. Type of data set: in vivo, Sprague-Dawley (SD) rats.
Setting [3] is: freeze–thaw cycles, high QC (200 / 300 / 250 μg mL^−1).
Setting [4] is: −20 °C for 30 days, high QC (200 / 300 / 250 μg mL^−1).
[5] abbreviates: rat plasma, oral AR extract 5 mL kg^−1, n = 6.

This is an account of results in publication PMC10108379 (RSC Advances, 2023).

In the case of `C[C@H]1CC[C@@]2(OC1)O[C@H]1C[C@H]3[C@@H]4CC[C@@H]5C[C@@H](O[C@@H]6O[C@H](CO)[C@H](O)[C@H](O)[C@H]6O[C@@H]6O[C@H](CO)[C@@H](O)[C@H](O)[C@H]6O)CC[C@]5(C)[C@H]4CC[C@]3(C)[C@H]1[C@@H]2C` [Timosaponin AIII, timosaponin AIII], in the data set with HepG-2 cells, the “glucose consumption of HepG-2 cells” value is listed as “improved the glucose consumption”. For the same compound, in data set [1] (4 °C 24 h, −20 °C 30 days, freeze–thaw cycles, all QC levels), the “relative error (RE) after each stability experiment” value is reported as at most 10.6%. The “Stability, RE” value in data set [1] (autosampler at 4 °C for 24 h, low QC (2.0 / 3.0 / 2.5 μg mL^−1)) is 1.3%; in data set [1] (setting [3]), 3.8%; in data set [1] (freeze–thaw cycles, low QC (2.0 / 3.0 / 2.5 μg mL^−1)), −0.1%; in data set [1] (freeze–thaw cycles, medium QC (20.0 / 30.0 / 25.0 μg mL^−1)) it was 6.8%; in data set [1] (setting [4]) it was 10.6%; in data set [1] (−20 °C for 30 days, low QC (2.0 / 3.0 / 2.5 μg mL^−1)), 2.2%. The “Stability, RE” value in data set [1] (−20 °C for 30 days, medium QC (20.0 / 30.0 / 25.0 μg mL^−1)) is recorded as 6.3%. For the same compound, the C max in data set [2] (setting [5]) came to 3.67 ± 0.51 ng/mL.
In the case of `O=c1c2cc(O)c(O)cc2oc2cc(O)c([C@@H]3O[C@H](CO)[C@@H](O)[C@H](O)[C@H]3O)c(O)c12` [Mangiferin, mangiferin], in the data set on HepG-2 cells, the “glucose consumption of HepG-2 cells” value is on record as “improved the glucose consumption”. Moreover, in data set [1] (setting [3]), the “Stability, RE” value turned out to be 10.2%. The “Stability, RE” value in data set [1] (setting [4]) turned out to be 2.3%. In addition, the “increase of AUC after administration of the SAR extract” value in data set [2] (SAR group compared to AR group, rats, oral) is 22.3%. For the same compound, in data set [2] (setting [5]), the T max stood at 5.76 ± 0.52 h and the “t 1/2” value was 3.01 ± 0.36 h.
